Data from ChEMBL document CHEMBL3091449, “Synthesis and antimicrobial profile of N-substituted imidazolium oximes and their monoquaternary salts against multidrug resistant bacteria” (2013).
≈ marks a conversion by molar mass, not a printed value.

Assays:
Type in all cases: functional
Aeromonas hydrophila [1] = assay: Antibacterial activity against Aeromonas hydrophila FNSST 014 after 18 to 24 hrs by two-fold broth microdilution assay
Method in brief: (§1)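 CLSI two-fold broth microdilution was used. Compounds were dissolved in DMSO, brought to 10 mg/mL in medium, then serially diluted in Mueller Hinton broth over 400–0.09 µg/mL. Overnight MHB cultures were diluted to 10^6 CFU/mL, and 10 µL was added per well. Plates were incubated 18–24 h at 37 °C, then 0.2 mg/mL INT was added for 30 min at 37 °C. MIC was the lowest concentration with no visible growth or pink colour, triplicate.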

Pseudomonas aeruginosa [2] = assay: Antibacterial activity against Pseudomonas aeruginosa FNSST 982 after 18 to 24 hrs by two-fold broth microdilution assay; method in brief: as §1
Klebsiella pneumoniae [3] = assay: Antibacterial activity against Klebsiella pneumoniae FNSST 011 after 18 to 24 hrs by two-fold broth microdilution assay; method in brief: as §1
Escherichia coli [4] = assay: Antibacterial activity against Escherichia coli FNSST 982 after 18 to 24 hrs by two-fold broth microdilution assay; method in brief: as §1
Clostridium perfringens [5] = assay: Antibacterial activity against Clostridium perfringens FNSST 4999 after 18 to 24 hrs by two-fold broth microdilution assay
Method in brief: (§2)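 CLSI two-fold broth microdilution. Compounds dissolved in DMSO, 10 mg/mL stock, serially diluted to 400–0.09 µg/mL in Mueller Hinton broth. Wells inoculated with 10^6 CFU/mL bacteria and incubated 18–24 h at 37 °C. 0.2 mg/mL INT added for 30 min. MIC taken as the lowest concentration with no visible growth or pink colour. Triplicate.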

Staphylococcus aureus [6] = assay: Antibacterial activity against Staphylococcus aureus ATCC 25923 after 18 to 24 hrs by two-fold broth microdilution assay; method in brief: as §1
Enterococcus faecalis [7] = assay: Antibacterial activity against Enterococcus faecalis ATCC 29212 after 18 to 24 hrs by two-fold broth microdilution assay; method in brief: as §1
Bacillus cereus [8] = assay: Antibacterial activity against Bacillus cereus ATCC 11778 after 18 to 24 hrs by two-fold broth microdilution assay; method in brief: as §1
Aspergillus fumigatus = assay: Antifungal activity against Aspergillus fumigatus FNSST 3833 assessed as diameter of zone of inhibition at 250 ug/disc after 72 hrs by disc diffusion method; conditions: FNSST 3833, 72 h, read-out: DIZ
Method in brief: (§3)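 Fungi were grown overnight at 30 °C in Sabouraud dextrose broth to 10^4 cfu/mL, and 100 µL was spread on Sabouraud dextrose agar. 6 mm discs carried 250 µg (25 µL of a 10 mg/mL stock in 96% ethanol), with ethanol as the negative control. Incubation was at 30 °C for 48 h (yeast) or 72 h (molds). Zone diameter was read including the disc, in triplicate, mean ± SE.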

Talaromyces funiculosus = assay: Antifungal activity against Penicillium funiculosum FNSST 3724 assessed as diameter of zone of inhibition at 250 ug/disc after 72 hrs by disc diffusion method; conditions: FNSST 3724, 72 h, read-out: DIZ; method in brief: as §3
Aeromonas hydrophila [9] = assay: Antibacterial activity against Aeromonas hydrophila FNSST 014 assessed as diameter of zone of inhibition at 250 ug/disc after 24 hrs by disc diffusion method; conditions: FNSST 014, 24 h, read-out: DIZ
Method in brief: (§4)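 Bacteria were grown overnight at 37 °C in TSB to about 10^6 cfu/mL, and 100 µL was spread on Mueller Hinton agar. Sterile 6 mm discs were each loaded with 25 µL of a 10 mg/mL stock in 96% ethanol, giving 250 µg/disc. Ethanol served as the negative control. Plates were incubated 24 h at 37 °C. Inhibition zone diameter was measured including the disc, in triplicate, as mean ± SE.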

Pseudomonas aeruginosa [10] = assay: Antibacterial activity against Pseudomonas aeruginosa FNSST 982 assessed as diameter of zone of inhibition at 250 ug/disc after 24 hrs by disc diffusion method; conditions: FNSST 982, 24 h, read-out: DIZ; method in brief: as §4
Klebsiella pneumoniae [11] = assay: Antibacterial activity against Klebsiella pneumoniae FNSST 011 assessed as diameter of zone of inhibition at 250 ug/disc after 24 hrs by disc diffusion method; conditions: FNSST 011, 24 h, read-out: DIZ; method in brief: as §4
Escherichia coli [12] = assay: Antibacterial activity against Escherichia coli FNSST 982 assessed as diameter of zone of inhibition at 250 ug/disc after 24 hrs by disc diffusion method; conditions: FNSST 982, 24 h, read-out: DIZ; method in brief: as §4
Clostridium perfringens [13] = assay: Antibacterial activity against Clostridium perfringens FNSST 4999 assessed as diameter of zone of inhibition at 250 ug/disc after 24 hrs by disc diffusion method; conditions: FNSST 4999, 24 h, read-out: DIZ
Method in brief: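 Disc diffusion per CLSI: 100 µL of 10^6 cfu/mL bacterial suspension spread on Mueller Hinton agar. 6 mm discs loaded with 25 µL of 10 mg/mL compound stock in 96% ethanol (250 µg/disc); ethanol as negative control. Incubated 24 h at 37 °C. Inhibition zone diameter measured in mm including the disc, triplicate, reported as mean ± SE.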

Staphylococcus aureus [14] = assay: Antibacterial activity against Staphylococcus aureus ATCC 25923 assessed as diameter of zone of inhibition at 250 ug/disc after 24 hrs by disc diffusion method; conditions: ATCC 25923, 24 h, read-out: DIZ; method in brief: as §4
Enterococcus faecalis [15] = assay: Antibacterial activity against Enterococcus faecalis ATCC 29212 assessed as diameter of zone of inhibition at 250 ug/disc after 24 hrs by disc diffusion method; conditions: ATCC 29212, 24 h, read-out: DIZ; method in brief: as §4
Bacillus cereus [16] = assay: Antibacterial activity against Bacillus cereus ATCC 11778 assessed as diameter of zone of inhibition at 250 ug/disc after 24 hrs by disc diffusion method; conditions: ATCC 11778, 24 h, read-out: DIZ; method in brief: as §4
Candida albicans = assay: Antifungal activity against Candida albicans ATCC 10231 assessed as diameter of zone of inhibition at 250 ug/disc after 48 hrs by disc diffusion method; conditions: ATCC 10231, 48 h, read-out: DIZ; method in brief: as §3
Pseudomonas aeruginosa [17] = assay: Antibacterial activity against GIM-1 expressing Pseudomonas aeruginosa isolate 197 after 18 to 24 hrs by two-fold broth microdilution assay; method in brief: as §1
Acinetobacter baumannii = assay: Antibacterial activity against SIM-1 expressing Acinetobacter baumannii isolate 170 after 18 to 24 hrs by two-fold broth microdilution assay; method in brief: as §2
Escherichia coli [18] = assay: Antibacterial activity against […] expressing Escherichia coli isolate 235 after 18 to 24 hrs by two-fold broth microdilution assay; method in brief: as §2
Escherichia coli [19] = assay: Antibacterial activity against TEM-1/SHV-12 expressing Escherichia coli isolate 237 after 18 to 24 hrs by two-fold broth microdilution assay; method in brief: as §2
Escherichia coli [20] = assay: Antibacterial activity against […] expressing Escherichia coli isolate 4024 after 18 to 24 hrs by two-fold broth microdilution assay; method in brief: as §2
Aeromonas caviae [21] = assay: Antibacterial activity against TEM-1/CTX-M-15 expressing Aeromonas caviae isolate 260 after 18 to 24 hrs by two-fold broth microdilution assay; method in brief: as §1
Aeromonas caviae [22] = assay: Antibacterial activity against […] expressing Aeromonas caviae isolate 258 after 18 to 24 hrs by two-fold broth microdilution assay; method in brief: as §1
Aeromonas hydrophila [23] = assay: Antibacterial activity against TEM-1/SHV-12 expressing Aeromonas hydrophila isolate 268 after 18 to 24 hrs by two-fold broth microdilution assay; method in brief: as §1
Kluyvera intermedia = assay: Antibacterial activity against TEM-1/SHV-12/[…] expressing Enterobacter intermedius isolate 243 after 18 to 24 hrs by two-fold broth microdilution assay; method in brief: as §1
Enterobacter cloacae [24] = assay: Antibacterial activity against CTX-15 expressing Enterobacter cloacae isolate 51 after 18 to 24 hrs by two-fold broth microdilution assay
Enterobacter cloacae [25] = assay: Antibacterial activity against TEM-1/CTX-M-15 expressing Enterobacter cloacae isolate 62 after 18 to 24 hrs by two-fold broth microdilution assay
Enterobacter cloacae [26] = assay: Antibacterial activity against TEM-1/SHV-12 expressing Enterobacter cloacae isolate 306 after 18 to 24 hrs by two-fold broth microdilution assay
Klebsiella pneumoniae [27] = assay: Antibacterial activity against TEM-1/SHV-12 expressing Klebsiella pneumoniae isolate 303 after 18 to 24 hrs by two-fold broth microdilution assay; method in brief: as §1
[28] = test system: Stenotrophomonas maltophilia; assay: Antibacterial activity against […] expressing Stenotrophomonas maltophilia isolate 125 after 18 to 24 hrs by two-fold broth microdilution assay; method in brief: as §1

SMILES | MIC (Aeromonas hydrophila [1]) [µg/mL] | MIC (Pseudomonas aeruginosa [2]) [µg/mL] | MIC (Klebsiella pneumoniae [3]) [µg/mL] | MIC (Escherichia coli [4]) [µg/mL] | MIC (Clostridium perfringens [5]) [µg/mL] | MIC (Staphylococcus aureus [6]) [µg/mL] | MIC (Pseudomonas aeruginosa [17]) [µg/mL] | MIC (Acinetobacter baumannii) [µg/mL] | MIC (Escherichia coli [18]) [µg/mL] | MIC (Escherichia coli [19]) [µg/mL] | MIC (Escherichia coli [20]) [µg/mL] | MIC (Aeromonas caviae [21]) [µg/mL] | MIC (Aeromonas caviae [22]) [µg/mL] | MIC (Aeromonas hydrophila [23]) [µg/mL] | MIC (Kluyvera intermedia) [µg/mL] | MIC (Enterobacter cloacae [24]) [µg/mL] | MIC (Enterobacter cloacae [25]) [µg/mL] | MIC (Enterobacter cloacae [26]) [µg/mL] | MIC (Klebsiella pneumoniae [27]) [µg/mL] | MIC [28] [µg/mL] | also measured
O/N=C/c1nccn1-c1ccc(F)cc1 | 25 (≈ 122 µM) | 50 (≈ 244 µM) | 100 (≈ 487 µM) | 25 (≈ 122 µM) | 100 (≈ 487 µM) | 100 (≈ 487 µM) |  |  |  |  |  |  |  |  |  |  |  |  |  |  | MIC (Enterococcus faecalis [7]): 25 µg/mL (≈ 122 µM); MIC (Bacillus cereus [8]): 50 µg/mL (≈ 244 µM); zone of inhibition at 250 µg/disc (Aspergillus fumigatus): 15 mm; zone of inhibition at 250 µg/disc (Talaromyces funiculosus): 18.6 mm; zone of inhibition at 250 µg/disc (Aeromonas hydrophila [9]): 15.3 mm; zone of inhibition at 250 µg/disc (Pseudomonas aeruginosa [10]): 9.8 mm; zone of inhibition at 250 µg/disc (Klebsiella pneumoniae [11]): 10.3 mm; zone of inhibition at 250 µg/disc (Escherichia coli [12]): 14.8 mm; zone of inhibition at 250 µg/disc (Clostridium perfringens [13]): 8.6 mm; zone of inhibition at 250 µg/disc (Staphylococcus aureus [14]): 12.4 mm; zone of inhibition at 250 µg/disc (Enterococcus faecalis [15]): 12.2 mm; zone of inhibition at 250 µg/disc (Bacillus cereus [16]): 14 mm; zone of inhibition at 250 µg/disc (Candida albicans): 18.9 mm
O/N=C/c1n(Cc2ccccc2)cc[n+]1Cc1ccccc1.[Br-] | 50 | 62.5 | 42 | 100 | 25 | 12.5 |  |  |  |  |  |  |  |  |  |  |  |  |  |  | MIC (Enterococcus faecalis [7]): 12.5 µg/mL; MIC (Bacillus cereus [8]): 75 µg/mL; zone of inhibition at 250 µg/disc (Aspergillus fumigatus): 20.9 mm; zone of inhibition at 250 µg/disc (Talaromyces funiculosus): 17.6 mm; zone of inhibition at 250 µg/disc (Aeromonas hydrophila [9]): 17.1 mm; zone of inhibition at 250 µg/disc (Pseudomonas aeruginosa [10]): 12.4 mm; zone of inhibition at 250 µg/disc (Klebsiella pneumoniae [11]): 18.6 mm; zone of inhibition at 250 µg/disc (Escherichia coli [12]): 14.2 mm; zone of inhibition at 250 µg/disc (Clostridium perfringens [13]): 18.3 mm; zone of inhibition at 250 µg/disc (Staphylococcus aureus [14]): 14.2 mm; zone of inhibition at 250 µg/disc (Enterococcus faecalis [15]): 17.1 mm; zone of inhibition at 250 µg/disc (Bacillus cereus [16]): 15.5 mm; zone of inhibition at 250 µg/disc (Candida albicans): 20.9 mm
NC[C@H]1O[C@H](O[C@H]2[C@H](O)[C@@H](O[C@H]3O[C@H](CO)[C@@H](O)[C@H](N)[C@H]3O)[C@H](N)C[C@@H]2N)[C@H](N)C[C@@H]1O [TOBRAMYCIN] |  |  |  |  |  |  | 16 (≈ 34.2 µM) | 16 (≈ 34.2 µM) | 16 (≈ 34.2 µM) | 64 (≈ 137 µM) | 32 (≈ 68.4 µM) | 32 (≈ 68.4 µM) | 32 (≈ 68.4 µM) | 16 (≈ 34.2 µM) | > 32 | > 32 | 32 (≈ 68.4 µM) | 16 (≈ 34.2 µM) | 2 (≈ 4.28 µM) | 8 (≈ 17.1 µM) | 
CC(C)(O/N=C(\C(=O)N[C@@H]1C(=O)N2C(C(=O)[O-])=C(C[n+]3ccccc3)CS[C@H]12)c1csc(N)n1)C(=O)O [CEFTAZIDIME] |  |  |  |  |  |  | 256 (≈ 468 µM) | > 256 | 64 (≈ 117 µM) | 8 (≈ 14.6 µM) | 16 (≈ 29.3 µM) | 128 (≈ 234 µM) | 4 (≈ 7.32 µM) | 64 (≈ 117 µM) | 8 (≈ 14.6 µM) | 16 (≈ 29.3 µM) | > 256 | > 256 | 128 (≈ 234 µM) | 128 (≈ 234 µM) | 
C[C@@H](O)[C@H]1C(=O)N2C(C(=O)O)=C(S[C@@H]3CN[C@H](C(=O)N(C)C)C3)[C@H](C)[C@H]12 [MEROPENEM] |  |  |  |  |  |  | > 8 | 16 (≈ 41.7 µM) | 0.12 (≈ 0.313 µM) | 1 (≈ 2.61 µM) | 0.12 (≈ 0.313 µM) | 1 (≈ 2.61 µM) | 0.125 (≈ 0.326 µM) | 0.06 (≈ 0.156 µM) | 0.12 (≈ 0.313 µM) | 0.25 (≈ 0.652 µM) | 0.5 (≈ 1.3 µM) | 0.25 (≈ 0.652 µM) | 0.12 (≈ 0.313 µM) | 128 (≈ 334 µM) | 
